Results reported in ChEMBL document CHEMBL2202989, “New adamantane phenylalkylamines with σ-receptor binding affinity and anticancer activity, associated with putative antagonism of neuropathic pain” (J Med Chem, 2012).

What was measured:
PC-3 [1] = experiment: Cell cycle arrest in human PC3 cells assessed as accumulation at G2 phase at 50 uM after 24 hrs using propidium iodide staining by FACS analysis (reference value: 12 %); format: functional
PC-3 [2] = experiment: Antitumor activity against human PC3 cells xenografted in SCID mouse assessed as primary tumor occurrence at 55 mg/kg, ip administered 5 consecutive days in a week for two cycles measured after 2 cycles relative to control; format: functional; details: route intraperitoneal
In short: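 PC3 xenografts were grown in SCID mice (10^6 cells per inoculum), 14 mice (28 tumors) per group, dosed ip from about 100 mm3. The test agent was given in 5% Tween 80; paclitaxel was given in Cremophor diluted in saline, with a vehicle of 1:1 ethanol/Cremophor diluted 1:3 in saline. Volume and %ΔT/ΔC were derived from caliper readings twice weekly. Occurrence of primary tumors and of axillary and bone metastases was scored (n = 7). Two-tailed t test.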

PC-3 [3] = experiment: Induction of apoptosis in human PC3 cells assessed as late apoptosis at 0.5 uM using annexin V/7-AAD by FACS analysis (reference value: 3 %); format: functional
IGROV-1 [4] = experiment: Induction of apoptosis in human IGROV1 cells assessed as healthy cells at 5 uM using annexin V/7-AAD by FACS analysis (reference value: 86 %); format: functional
BXPC-3 [5] = experiment: Cell cycle arrest in human BxPC3 cells assessed as accumulation at S phase at 15 uM after 24 hrs using propidium iodide staining by FACS analysis (reference value: 33 %); format: functional
In short: (§1)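 Cells were plated 24 h before treatment and exposed for 24 h at final 0.5, 5, 15 and 50 μM in 0.5% DMSO, against vehicle-treated controls. Cells were then trypsinised and fixed in cold ethanol for 3 h at 4 °C. They were stained in a mix of RNase (200 μg/mL) and PI (1 mg/mL) for 45 min at room temperature in the dark. Flow cytometry used 488 nm excitation and 10 000 gated cells. Phase percentages were assigned from DNA content.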

IGROV-1 [6] = experiment: Induction of apoptosis in human IGROV1 cells assessed as late apoptosis at 15 uM using annexin V/7-AAD by FACS analysis (reference value: 5 %); format: functional
BXPC-3 [7] = experiment: Cell cycle arrest in human BxPC3 cells assessed as accumulation at G2 phase at 0.5 uM after 24 hrs using propidium iodide staining by FACS analysis (reference value: 12 %); format: functional; in short: as §1
PC-3 [8] = experiment: Induction of apoptosis in human PC3 cells assessed as late apoptosis at 5 uM using annexin V/7-AAD by FACS analysis (reference value: 3 %); format: functional
MIA PaCa-2 = experiment: Growth inhibition of human MIAPaCa2 cells after 48 hrs by SRB assay; format: functional; details: MIA PaCa-2, 48 h
In short: (§2)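 Cells grown in RPMI 1640 with 5% heat-inactivated FCS, 2 mM L-glutamine and antibiotics, 37 °C, 5% CO2. Seeded at 3500–30000 cells/well and left 24 h before dosing. DMSO solutions added at 10-fold dilutions from 100 to 0.01 μM for 48 h. Cells TCA-fixed and SRB-stained, absorbance read at 540 nm; GI50 derived against the time-zero plate.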

BXPC-3 [9] = experiment: Induction of apoptosis in human BxPC3 cells assessed as healthy cells at 0.5 uM using annexin V/7-AAD by FACS analysis (reference value: 79 %); format: functional
BXPC-3 [10] = experiment: Antitumor activity against human BxPC3 cells xenografted in SCID mouse assessed as tumor growth inhibition at 40 mg/kg, ip administered 3 consecutives days per week for three cycles measured after 3 cycles relative to control; format: functional; details: BXPC-3, ip, route intraperitoneal, read-out: TGI
In short: (§3)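 BxPC3 xenografts were grown in SCID mice from inocula of 10^6 exponentially growing cells, with 10 mice (20 tumors) per group. Treatment started ip once tumors averaged about 100 mm3. The test agent was given in 5% Tween 80 and gemcitabine in water for injection. Tumor volume was measured by caliper twice weekly and %ΔT/ΔC was computed; two-tailed Student's t test.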

PC-3 [11] = experiment: Cell cycle arrest in human PC3 cells assessed as accumulation at >G2/M phase at 5 uM after 24 hrs using propidium iodide staining by FACS analysis (reference value: 6 %); format: functional
SK-HEP1 = experiment: Growth inhibition of human SKHEP1 cells after 48 hrs by SRB assay; format: functional; details: SK-HEP1, 48 h; in short: as §2
IGROV-1 [12] = experiment: Induction of apoptosis in human IGROV1 cells assessed as late apoptosis at 0.5 uM using annexin V/7-AAD by FACS analysis (reference value: 5 %); format: functional
BXPC-3 [13] = experiment: Cell cycle arrest in human BxPC3 cells assessed as accumulation at >G2/M phase at 5 uM after 24 hrs using propidium iodide staining by FACS analysis (reference value: 6 %); format: functional; in short: as §1
Mus musculus = experiment: Toxicity in SCID mouse assessed as body weight loss at 40 to 55 mg/kg, ip for 2 to 3 weeks; format: organism-based; design: route intraperitoneal; details: in vivo
In short: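 CD-1 (male and female) and SCID mice dosed ip at 40−55 mg/kg in 5% Tween 80 for chronic 2−3 week regimens. Deaths and body weight loss compared with vehicle (Tween 80 or Cremophor) and reference-drug groups. Weight loss, neurological, behavioral and dietary changes recorded as toxicity signs.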

BXPC-3 [14] = experiment: Induction of apoptosis in human BxPC3 cells assessed as cleaved caspase3 containing cells at 0.5 uM by antibody-based FACS analysis (reference value: 8.2 %); format: functional
BXPC-3 [15] = experiment: Antitumor activity against human BxPC3 cells xenografted in SCID mouse assessed as tumor growth inhibition at 45 mg/kg, ip administered 3 consecutives days per week for three cycles measured after 3 cycles relative to control; format: functional; details: BXPC-3, ip, route intraperitoneal, read-out: TGI; in short: as §3
IGROV-1 [16] = experiment: Induction of apoptosis in human IGROV1 cells assessed as healthy cells at 0.5 uM using annexin V/7-AAD by FACS analysis (reference value: 86 %); format: functional
IGROV-1 [17] = experiment: Cell cycle arrest in human IGROV1 cells assessed as accumulation at S phase at 0.5 uM after 24 hrs using propidium iodide staining by FACS analysis (reference value: 29 %); format: functional
BXPC-3 [18] = experiment: Cell cycle arrest in human BxPC3 cells assessed as accumulation at G1 phase at 15 uM after 24 hrs using propidium iodide staining by FACS analysis (reference value: 41 %); format: functional; in short: as §1
PC-3 [19] = experiment: Induction of apoptosis in human PC3 cells assessed as total apoptotic death at 15 uM using annexin V/7-AAD by FACS analysis (reference value: 8 %); format: functional
In short: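 Cells plated 24 h before treatment, then exposed 24 h to 0.5, 5, 15 or 50 μM compound (final DMSO 0.5%); vehicle controls included. Cells scraped and stained with annexin V-FITC and 7-AAD for 15 min on ice in the dark. Flow cytometry with 488 nm excitation, 10,000 gated cells. Early apoptosis was annexin V+/7-AAD−, late was annexin V+/7-AAD+.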

BXPC-3 [20] = experiment: Cell cycle arrest in human BxPC3 cells assessed as accumulation at >G2/M phase at 50 uM after 24 hrs using propidium iodide staining by FACS analysis (reference value: 6 %); format: functional; in short: as §1
PC-3 [21] = experiment: Cell cycle arrest in human PC3 cells assessed as accumulation at G1 phase at 50 uM after 24 hrs using propidium iodide staining by FACS analysis (reference value: 36 %); format: functional
[22] = read-out: LC50 (the source's name)

**Q.** With `CN1CCN(CCCc2ccc(C(c3ccccc3)C34CC5CC(CC(C5)C3)C4)cc2)CC1` (stereo not drawn) as the molecule, how does the Activity (PC-3 [1]) read?
**A.** 11%

**Q.** And the Activity (PC-3 [2])?
**A.** 100%

**Q.** And the Activity (PC-3 [3])?
**A.** 1%

**Q.** What about the Activity (IGROV-1 [4]) of the same molecule?
**A.** 83%

**Q.** What about the Activity (BXPC-3 [5]) of the same molecule?
**A.** 27%

**Q.** And the Activity (IGROV-1 [6])?
**A.** 20%

**Q.** And the Activity (BXPC-3 [7])?
**A.** 11%

**Q.** And the Activity (PC-3 [8])?
**A.** 2%

**Q.** What about the GI50 (MIA PaCa-2) of the same molecule?
**A.** 9.39 µM

**Q.** What about the TGI (MIA PaCa-2) of the same molecule?
**A.** 40.1 µM

**Q.** What about the CC50 (MIA PaCa-2; [22]) of the same molecule?
**A.** 0.0726 µM

**Q.** And the Activity (BXPC-3 [9])?
**A.** 82%

**Q.** What about the inhibition in vivo at 40 mg/kg (BXPC-3 [10]) of the same molecule?
**A.** 21.8%

**Q.** And the Activity (PC-3 [11])?
**A.** 6%

**Q.** And the GI50 (SK-HEP1)?
**A.** 3.49 µM

**Q.** What about the TGI (SK-HEP1) of the same molecule?
**A.** 6.37 µM

**Q.** What about the CC50 (SK-HEP1; [22]) of the same molecule?
**A.** 0.00924 µM

**Q.** What about the Activity (IGROV-1 [12]) of the same molecule?
**A.** 3%

**Q.** And the Activity (BXPC-3 [13])?
**A.** 5%

**Q.** And the Activity (Mus musculus)?
**A.** Non-toxic

**Q.** What about the Activity (BXPC-3 [14]) of the same molecule?
**A.** 4%

**Q.** What about the inhibition in vivo at 45 mg/kg (BXPC-3 [15]) of the same molecule?
**A.** 37.2%

**Q.** What about the Activity (IGROV-1 [16]) of the same molecule?
**A.** 89%

**Q.** What about the Activity (IGROV-1 [17]) of the same molecule?
**A.** 26%

**Q.** What about the Activity (BXPC-3 [18]) of the same molecule?
**A.** 32%

**Q.** What about the Activity (PC-3 [19]) of the same molecule?
**A.** 16%

**Q.** And the Activity (BXPC-3 [20])?
**A.** 4%

**Q.** And the Activity (PC-3 [21])?
**A.** 29%
